Compounds with a hit are over-represented: about 3.5% of the library has one in this group of screens.
MrgX1 antagonist – antagonists of human MrgX1 receptor; Q96LB2; MRGX1-HEK293 calcium flux, Fluo-4, BAM8-22 antagonism; stronger effect = lower value; B-score at 10 µM; 310,000 tested, 1.3% active;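 active = calcium-response B-score plate-corrected more than 3 library SD below zero, starting fluorescence within 5 deviations, no agonist response on first addition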;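 note: peak minus trough fluorescence over baseline after final BAM8-22 challenge near maximal dose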
Target sequence (Q96LB2 whole entry, looked up): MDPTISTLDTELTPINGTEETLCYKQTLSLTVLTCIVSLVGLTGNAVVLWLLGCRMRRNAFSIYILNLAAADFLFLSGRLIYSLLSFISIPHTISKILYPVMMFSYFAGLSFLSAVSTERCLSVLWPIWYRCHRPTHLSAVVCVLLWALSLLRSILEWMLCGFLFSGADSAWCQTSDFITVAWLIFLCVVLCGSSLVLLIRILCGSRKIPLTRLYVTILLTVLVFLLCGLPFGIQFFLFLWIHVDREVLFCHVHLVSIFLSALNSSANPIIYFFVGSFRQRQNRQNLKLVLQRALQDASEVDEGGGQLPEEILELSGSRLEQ
MrgX1 agonist – human MrgX1 receptor agonism, primary screen; MrgX1-HEK293 cells, Fluo-4 calcium fluorescence, agonist mode; stronger effect = higher value; B-score at 10 µM; 310,000 tested, 0.44% active; AID 588627;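 active = calcium response B-score plate-corrected fluorescence ratio at least 3 library SD, with starting fluorescence B-score inside 5 SD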
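Material – MrgX1-expressing HEK293 cells · Input – 15,000 cells seeded per well · Dosing – compound as first of three additions · Times – overnight seeding, then 1 h dark dye loading · Measured by – kinetic Fluo-4 NW fluorescence of intracellular calcium · Read-out – B-scored fluorescence response ratio · Benchmarks – positive and negative control wells on each plate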
RGS4 inh – inhibitors of human RGS4. P49798. HEK293 M3R/RGS4 inducible, Fluo-4 calcium flux; stronger effect = higher value; triggered by carbachol at its EC20. 310,000 tested, 0.45% active. B-score at 10 µM;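 active = B-score, a plate-corrected calcium signal, over three deviations above library mean, with baseline fluorescence within five deviations of library mean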;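 note: RGS4 expression induced by doxycycline in cells with stable M3 receptor; B-score is computed from the integrated fluorescence ratio over baseline after carbachol; higher B-score means a larger calcium signal and so more RGS4 inhibition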
Target sequence (P49798 whole entry, looked up): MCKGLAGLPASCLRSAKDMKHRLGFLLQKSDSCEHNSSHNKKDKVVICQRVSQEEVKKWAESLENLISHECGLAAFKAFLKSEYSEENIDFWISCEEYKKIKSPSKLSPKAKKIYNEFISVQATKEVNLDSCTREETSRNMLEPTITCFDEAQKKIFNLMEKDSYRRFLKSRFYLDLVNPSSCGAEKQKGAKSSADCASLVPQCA
RGS4 act – RGS4 potentiation or activation; 310,000 tested, 0.92% active; B-score at 10 µM; HEK293 M3R/inducible RGS4, carbachol calcium flux Fluo4; stronger effect = lower value;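 active = B-score of the integrated calcium signal more than 4 SD below the library mean, with starting fluorescence not abnormally high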;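 note: negative B-score means reduced calcium response which marks RGS4 activation or potentiation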
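System – HEK293 FlpIn-TREx cells, stable M3R, doxycycline-inducible RGS4 · Reagent – ECmax carbachol challenge · Times – compound preincubation 20 min at room temperature before agonist · Technique – Fluo4 fluorescence kinetic imaging of calcium · Measure – B score of integrated Fluo4 ratio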
MrgX1 PAM – human MrgX1 positive allosteric modulation, primary screen | MrgX1-HEK293, Fluo-4 calcium flux, FDSS; stronger effect = higher value | B-score at 10 µM | 310,000 tested, 0.63% active | AID 588675 | Q96LB2;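 active = plate-corrected calcium response at least 3 library SD above typical, normal starting fluorescence, not activating the receptor alone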;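 note: compound read alongside a low EC10 to EC30 dose of BAM8-22 agonist; peak minus trough fluorescence over baseline measured at the second addition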
Active calls of the source: *; i = inactive; / = no result given.

SMILES	MrgX1 antagonist	MrgX1 agonist	RGS4 inh	RGS4 act	MrgX1 PAM
CCOC(=O)CCc1c(C)nc2cc(-c3ccccc3OC)[nH]n2c1=O	i	i	i	i	i
N=C1C(c2nc3ccccc3s2)=C(O)CN1Cc1ccco1	i	i	i	i	i
COc1ccc(CSC(=N)N)cc1[N+](=O)[O-]	i	39.5*	i	i	i
O=C(Cn1ncc2c3ccccc3n(Cc3ccccc3)c2c1=O)NCCCN1CCCC1=O	-8.09*	i	i	i	i
O=c1c2ccccc2nnn1CSc1nnc(-c2cccc(S(=O)(=O)N3CCCCC3)c2)o1	i	i	i	-7.9*	i
O=C(COc1cccc(Cl)c1)NNC(=S)Nc1ccccc1	i	i	i	i	8.71*
CCCCOc1ccccc1C1NC(=O)NC(C)=C1C(=O)OCCOC (centres undefined)	i	i	i	i	i
CC1(c2ccccc2)CC(C)(C)n2c(O)c(C3=NC(=S)NC3=O)c3cccc1c32 (centres undefined)	i	i	i	i	i
CC(C)(C)C(=O)/C=C(N)/C=C/c1ccccc1	i	i	i	i	i
C#CCOCCOCCOCCNc1nc(N2CCN(C(=O)CCCCCCCCCCNC(=O)[C@H]([C@@H](C)CC)n3cc(CCCCCN)nn3)CC2)nc(N2CCN(C(=O)CCCCCCCCCCNC(=O)[C@H](CCCCN)n3cc(CCCC(=O)O)nn3)CC2)n1	i	i	/	/	i
Cc1nn2c(N3CCOCC3)cc(C(C)(C)C)nc2c1-c1ccc(Cl)cc1	/	/	i	i	/
CCOc1ccc(OCCOC(=O)CNC(=O)c2ccc(Cl)cc2Cl)cc1	-7*	i	i	i	i
Cc1cccc(-c2cc(C(=O)Nc3c(C)n(C)n(-c4ccccc4)c3=O)c3ccccc3n2)c1	i	i	i	-8.54*	6.58*
O=C(Cn1cnc2ccccc2c1=O)c1cccs1	i	i	i	i	i
C=CCN1C(=O)/C(=C\C=C2\N(C)c3ccccc3C2(C)C)SC1=S	i	30.7*	i	i	i
COc1ccccc1N1CCN(S(=O)(=O)CCNC(=O)C2CCCCC2)CC1	i	i	i	i	i
CC1CN(S(=O)(=O)c2ccc(C(=O)Nc3nnc(-c4ccc5c(c4)CCCC5)o3)cc2)CC(C)O1 (centres undefined)	i	i	i	-7.27*	i
Nc1nc(Cl)cc(NCCc2ccccc2)n1	i	i	i	i	i
COc1ccc(/C=C/C(=O)C(C)(C)C)cc1OC	i	i	i	i	i
COc1cc(/C=N/NC(=O)c2ccc(N)cc2)ccc1OC(=O)c1cccc(C)c1	-5.57*	i	i	-8.52*	i
Cc1cc(N2CCC(C)CC2)n2ncc(-c3ccccc3)c2n1	i	i	i	-7.34*	i
Nc1c(C(=O)N/N=C/c2ccc(F)cc2)oc2nc(-c3ccccc3)cc(-c3ccco3)c12	-5.42*	i	i	i	i
O=C(c1ccc(F)cc1F)N1CCN(c2ccccn2)CC1	i	i	i	i	i
COc1cc(C2CC(c3ccccc3)=NN2c2ccccc2)ccc1OCC(=O)O (centres undefined)	i	i	i	i	i
COc1ccc(/C=C/C(=O)OCC(=O)Nc2ccc(Cl)c(S(=O)(=O)N(C)C)c2)cc1OC	i	i	i	-9.44*	i
SMILES	MrgX1 antagonist	MrgX1 agonist	RGS4 inh	RGS4 act	MrgX1 PAM
CCOC(=O)c1cc2c(=O)n3ccccc3nc2n(Cc2ccco2)c1=NC(=O)c1cccc(OC)c1	-5.8*	i	i	-7.43*	i
O=C(N/N=C/c1ccc(Cl)c([N+](=O)[O-])c1)c1cnccn1	-4.67*	i	i	i	i
O=[N+]([O-])c1cccnc1Oc1ccc(F)cc1	i	i	i	i	i
C=CCc1cccc2cc(C(=O)Nc3cccc(C(=O)O)c3)c(=O)oc12	i	i	i	i	7.6*
COc1ccc2c(/C=C/c3cc[n+](C)cc3)c[nH]c2c1	-5.75*	i	i	i	i
CS(=O)(=O)c1nc(-c2ccco2)cc(C(F)(F)F)n1	i	i	i	-7.03*	i
Cc1ccc2nc(-c3ccccc3)nc(SC(C)C(=O)NCc3cccs3)c2c1 (centres undefined)	-7.26*	i	i	i	i
Cc1ccnc(N2C(=O)c3cccc4c([N+](=O)[O-])ccc(c34)C2=O)c1	-5.17*	i	i	i	i
CCNC(=S)N1CCN(c2nc(-c3cccc(OC)c3)cs2)CC1	i	i	i	i	i
CCN(CC)S(=O)(=O)c1ccc(N2CCOCC2)c(NC(=O)c2cnccn2)c1	i	i	i	i	i
Cc1cccc(-n2nc(C(=O)c3ccco3)cc(-c3nc4ccccc4[nH]3)c2=N)c1	i	i	i	-8.08*	i
O=C(N/N=C/c1cc(Br)c(Br)o1)c1cccnc1	-6*	i	i	i	i
CCCCN(CC)C(=O)C1CCC(CNS(=O)(=O)c2cccc3nsnc23)CC1 (centres undefined)	i	i	i	i	i
Cc1cc(NC(C)c2ccccc2)n2ncc(-c3ccccc3)c2n1 (centres undefined)	i	i	i	-7.03*	i
CCOc1ccc(C(Nc2cccnc2)c2cc(Cl)c3cccnc3c2O)cc1 (centres undefined)	i	i	i	-8.33*	i
CC(C)c1ccc(S(=O)(=O)N2CCN(C(=O)Cc3ccsc3)CC2)cc1	i	i	i	i	i
Cc1ccc(C)c(NC(=S)NCCSc2ccc(Cl)cc2)c1	i	i	i	i	i
Cc1cccn2c(=O)c(/C=C(\C#N)C(N)=O)c(N3CCN(Cc4ccc5c(c4)OCO5)CC3)nc12	i	i	i	-8.46*	i
CC1=CC2=NC(=O)/C(=C/c3coc4ccc(Cl)cc4c3=O)C(=N)N2O1	i	i	i	-7.12*	i
Cc1ccc(-n2ncc3c2CC(C)(C)CC3NC(=O)CCN2CCCCC2=O)cc1 (centres undefined)	i	i	i	i	i
C/C(CCc1oc2ccccc2c1-c1ccc(C)o1)=N/O	i	28.3*	i	i	i
Cn1c(N)c(C(=O)c2ccc(C#N)cc2)c(=O)n(C)c1=O	i	i	i	i	i
O=C1Nc2ccccc2C1=Nc1ccc(Br)cc1	i	i	i	i	i
CCOc1cc(N(CC)CC)ccc1/C=C(/C#N)c1nc2ccccc2[nH]1	i	78.8*	i	i	i
CCOC(=O)C1(CCc2ccccc2)CCN(Cc2ccc(C(=O)OC)cc2)CC1	i	i	i	i	i
Cc1cccc(N2CCN(C(=O)c3ccc4nc(-c5ccco5)c(-c5ccco5)nc4c3)CC2C)c1 (centres undefined)	-7.62*	i	i	i	i
C=CCSc1n[nH]c2nc3c(c(=O)n12)C1(CCCC1)Cc1ccccc1-3	i	i	/	/	i
